Data as given in ChEMBL document CHEMBL4627265, “Optimization of 8-oxoadenines with toll-like-receptor 7 and 8 activity” (Bioorg Med Chem Lett, 2020).
Calls of active or inactive are those of the source. The calls are words filed in the database; no cut-off is given here.

Columns and labels:
[1] = biological target: T1, Toll-like receptor 7 (Homo sapiens) (UniProt Q9NYK1); assay: Agonist activity at TLR7 in human PBMC assessed as induction of plasmacytoid dendritic cell maturation by measuring CD80 level at 0.1 uM after 6 hrs by flow cytometry; type: cell-based
T1 sequence (whole entry): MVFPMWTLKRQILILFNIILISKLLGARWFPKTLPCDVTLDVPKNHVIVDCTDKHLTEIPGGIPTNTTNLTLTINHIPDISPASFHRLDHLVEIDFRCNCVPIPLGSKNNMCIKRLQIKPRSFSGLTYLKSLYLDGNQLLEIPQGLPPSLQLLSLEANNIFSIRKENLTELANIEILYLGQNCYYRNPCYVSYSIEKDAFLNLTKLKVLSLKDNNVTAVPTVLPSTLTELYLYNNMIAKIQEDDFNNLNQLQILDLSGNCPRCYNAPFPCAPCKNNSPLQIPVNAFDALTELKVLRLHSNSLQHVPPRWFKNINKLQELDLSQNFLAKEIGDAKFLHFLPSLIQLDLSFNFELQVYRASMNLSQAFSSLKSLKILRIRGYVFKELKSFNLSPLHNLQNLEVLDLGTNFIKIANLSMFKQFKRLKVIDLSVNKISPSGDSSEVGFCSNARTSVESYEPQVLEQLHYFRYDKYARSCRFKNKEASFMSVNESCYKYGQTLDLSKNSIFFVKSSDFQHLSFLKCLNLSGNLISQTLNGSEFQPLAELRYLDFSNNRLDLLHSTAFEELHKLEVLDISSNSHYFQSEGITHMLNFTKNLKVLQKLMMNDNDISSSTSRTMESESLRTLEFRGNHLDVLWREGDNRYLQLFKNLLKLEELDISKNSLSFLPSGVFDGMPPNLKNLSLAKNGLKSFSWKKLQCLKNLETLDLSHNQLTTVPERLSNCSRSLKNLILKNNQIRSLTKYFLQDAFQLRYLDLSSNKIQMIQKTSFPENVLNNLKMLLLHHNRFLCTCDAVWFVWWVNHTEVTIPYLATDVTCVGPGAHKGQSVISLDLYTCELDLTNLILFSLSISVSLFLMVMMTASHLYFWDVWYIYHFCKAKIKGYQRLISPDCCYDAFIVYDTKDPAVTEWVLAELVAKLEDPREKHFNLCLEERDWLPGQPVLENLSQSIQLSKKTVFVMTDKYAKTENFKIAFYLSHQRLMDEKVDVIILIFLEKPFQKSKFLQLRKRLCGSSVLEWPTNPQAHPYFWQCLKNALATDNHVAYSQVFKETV
How it was run: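 hPBMCs stimulated 6 h at a single 0.1 μM dose; HLA-DR, MHC-I, CD80 and CD86 on mDCs and pDCs measured by flow cytometry, expressed as fold change versus unstimulated cells. Mean ± SD of three independent experiments in three different donors.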

[2] = biological target: T2, Toll-like receptor 9 (Homo sapiens) (UniProt Q9NR96); assay: Agonist activity at human TLR9 expressed in HEK293 cells by SEAP reporter gene assay; type: cell-based
T2 sequence (whole entry): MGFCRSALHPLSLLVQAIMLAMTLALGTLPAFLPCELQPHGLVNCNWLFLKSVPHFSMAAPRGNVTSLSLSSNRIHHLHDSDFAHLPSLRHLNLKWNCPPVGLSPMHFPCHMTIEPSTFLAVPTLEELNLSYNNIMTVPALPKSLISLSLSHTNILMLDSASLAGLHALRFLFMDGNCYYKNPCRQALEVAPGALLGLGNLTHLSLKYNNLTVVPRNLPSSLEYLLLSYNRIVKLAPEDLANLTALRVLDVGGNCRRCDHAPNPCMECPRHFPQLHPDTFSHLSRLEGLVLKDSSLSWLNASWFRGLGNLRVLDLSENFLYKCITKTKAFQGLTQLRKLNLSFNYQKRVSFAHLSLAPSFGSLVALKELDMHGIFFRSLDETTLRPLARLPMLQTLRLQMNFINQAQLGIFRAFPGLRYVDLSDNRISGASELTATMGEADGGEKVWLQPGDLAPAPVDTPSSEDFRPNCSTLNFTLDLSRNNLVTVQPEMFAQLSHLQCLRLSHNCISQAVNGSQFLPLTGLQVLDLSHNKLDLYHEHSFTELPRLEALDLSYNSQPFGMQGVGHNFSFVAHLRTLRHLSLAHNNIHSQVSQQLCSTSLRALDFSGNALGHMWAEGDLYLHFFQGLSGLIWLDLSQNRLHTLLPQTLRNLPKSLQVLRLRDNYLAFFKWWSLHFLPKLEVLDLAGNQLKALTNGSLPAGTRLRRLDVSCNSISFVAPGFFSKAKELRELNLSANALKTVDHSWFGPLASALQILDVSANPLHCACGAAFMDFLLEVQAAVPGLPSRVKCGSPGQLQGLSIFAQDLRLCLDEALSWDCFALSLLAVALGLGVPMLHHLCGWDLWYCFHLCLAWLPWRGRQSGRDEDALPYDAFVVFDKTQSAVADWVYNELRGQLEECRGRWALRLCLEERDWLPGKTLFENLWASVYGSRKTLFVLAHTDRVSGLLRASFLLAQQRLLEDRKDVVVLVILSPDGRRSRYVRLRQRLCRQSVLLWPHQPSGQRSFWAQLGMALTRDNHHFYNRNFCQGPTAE

**Q.** Which Activity [1] does the source give for Nc1nc(OCCCCO)nc2c1[nH]c(=O)n2CC1CCNCC1 here?
**A.** The Activity was “inactive”.

**Q.** And the Activity [2]?
**A.** Its Activity is “inactive”.
